Activity calls are given as the source filed them. No cut-off for these calls is given here.
Experiments:
[1] = Displacement of [3H]flumazenil from bovine brain cortex GABAA/Bz receptor; parameters: species or system Bos taurus
Method in brief: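 Bovine cerebral cortex membranes in 50 mM Tris-citrate pH 7.4, [3H]Ro 15-1788 (70.8 Ci/mmol) as radioligand. […] At least six concentrations used, curve-fitted, Ki by Cheng–Prusoff; means ± SEM of five determinations in triplicate.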

[2] = system: Mus musculus; assay: Effect on motor coordination in CD1 Albino mouse assessed as number of falls in 30 secs at 3 mg/kg, po […] by rotarod test relative to control; assay type: functional
[3] = system: Mus musculus; assay: Anticonvulsant activity against pentylenetetrazole-induced seizure in CD1 Albino mouse at 3 mg/kg, po; assay type: functional
Method in brief: (§1)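 Male CD-1 mice (22–24 g) dosed po in 1% carboxymethylcellulose (10 ml/kg); PTZ 90 mg/kg sc given 30 min later. Occurrence of clonic generalized convulsions noted over 30 min and expressed as percent of animals protected; latency (s) also recorded. Means ± SEM; ANOVA with Scheffe post-hoc test, Student's two-tailed t-test for pairs of means.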

[4] = target: GABA-A receptor alpha-5/beta-2/gamma-2 (Rattus norvegicus); assay: Displacement of [3H]Ro-151788 from rat recombinant GABA alpha-5-beta-2-gamma-2 receptor expressed in HEK293 cells
[5] = system: Mus musculus; assay: Effect on motor coordination in CD1 Albino mouse assessed as number of falls in 30 secs at 30 mg/kg, po […] by rotarod test relative to control; assay type: functional
[6] = system: Mus musculus; assay: Effect on learning and memory performance in CD1 Albino mouse assessed as cognition enhancement at 3 mg/kg, po; assay type: functional, organism-based; parameters: dose 3 mg/kg
Method in brief: (§2)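 Passive avoidance test in male CD-1 mice dosed po 30 min before training, with retention tested 24 h later. Read-out was the difference in latency (s) to enter the dark compartment between training and retention. Means ± SEM of 9–10 mice; ANOVA with Fischer's test.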

[7] = system: Mus musculus; assay: Anticonvulsant activity against pentylenetetrazole-induced seizure in CD1 Albino mouse at 10 mg/kg, po; assay type: functional; method in brief: as §1
[8] = system: Mus musculus; assay: Anticonvulsant activity against pentylenetetrazole-induced seizure in CD1 Albino mouse assessed as latency at 3 mg/kg, po; assay type: functional; method in brief: as §1
[9] = system: Mus musculus; assay: Effect on learning and memory performance in CD1 Albino mouse assessed as cognition enhancement at 10 mg/kg, po; assay type: functional, organism-based; parameters: dose 10 mg/kg; method in brief: as §2
[10] = target: GABA-A receptor; alpha-1/beta-2/gamma-2 (Rattus norvegicus, UniProt P18508+P62813+P63138); assay: Displacement of [3H]Ro15-1788 from rat recombinant GABA alpha-1-beta-2-gamma-2 receptor expressed in HEK293 cells; assay type: cell-based
Method in brief: (§3)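 Crude membranes from clonal mammalian cells expressing recombinant subtypes, grown in MEM/EBSS with 10% FCS at 37 °C, 5% CO2. Membranes resuspended in 10 mM potassium phosphate pH 7.4 with 100 mM KCl. Ki from three independent experiments run in triplicate, means ± SEM.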

[11] = target: GABA A receptor alpha-3/beta-2/gamma-2 (Rattus norvegicus, UniProt P18508+P20236+P63138); assay: Displacement of [3H]Ro15-1788 from rat recombinant GABA alpha-3-beta-2-gamma-2 receptor expressed in HEK293 cells; assay type: cell-based; method in brief: as §3
[12] = system: Mus musculus; assay: Effect on motor coordination in CD1 Albino mouse assessed as number of falls in 30 secs at 10 mg/kg, po […] by rotarod test relative to control; assay type: functional
[13] = organism: Mus musculus; assay: Anxiogenic-like effect in CD1 Albino mouse assessed as decrease in time spent in light compartment in light-dark box test; assay type: functional, organism-based
Method in brief: (§4)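 Light/dark box test in male CD-1 mice dosed 30 min beforehand in 1% CMC vehicle. Number of transfers between compartments and time spent in the illuminated side counted over 5 min. Statistics by ANOVA with Fischer's test versus controls.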

[14] = system: Mus musculus; assay: Anticonvulsant activity against pentylenetetrazole-induced seizure in CD1 Albino mouse at 30 mg/kg, po; assay type: functional; method in brief: as §1
[15] = system: Mus musculus; assay: Decrease in ethanol-induced sleeping time in CD1 Albino mouse at 10 mg/kg, po relative to control; assay type: functional, organism-based; parameters: dose 10 mg/kg
Method in brief: (§5)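 Male CD-1 mice given drug po in 1% CMC, then ethanol 4 g/kg ip 30 min later. Sleep time taken as duration of loss of righting reflex, capped at 210 min. Means ± SEM of 5–16 mice; ANOVA with Fischer's test versus controls.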

[16] = system: Mus musculus; assay: Decrease in ethanol-induced sleeping time in CD1 Albino mouse at 3 mg/kg, po relative to control; assay type: functional, organism-based; parameters: dose 3 mg/kg; method in brief: as §5
[17] = system: Mus musculus; assay: Anxiogenic-like effect in CD1 Albino mouse assessed as decrease in number of transfers from one compartment to another at 10 mg/kg in light-dark box test; assay type: functional, organism-based; parameters: dose 10 mg/kg; method in brief: as §4

GABA A receptor alpha-3/beta-2/gamma-2, sequence (P18508 whole entry): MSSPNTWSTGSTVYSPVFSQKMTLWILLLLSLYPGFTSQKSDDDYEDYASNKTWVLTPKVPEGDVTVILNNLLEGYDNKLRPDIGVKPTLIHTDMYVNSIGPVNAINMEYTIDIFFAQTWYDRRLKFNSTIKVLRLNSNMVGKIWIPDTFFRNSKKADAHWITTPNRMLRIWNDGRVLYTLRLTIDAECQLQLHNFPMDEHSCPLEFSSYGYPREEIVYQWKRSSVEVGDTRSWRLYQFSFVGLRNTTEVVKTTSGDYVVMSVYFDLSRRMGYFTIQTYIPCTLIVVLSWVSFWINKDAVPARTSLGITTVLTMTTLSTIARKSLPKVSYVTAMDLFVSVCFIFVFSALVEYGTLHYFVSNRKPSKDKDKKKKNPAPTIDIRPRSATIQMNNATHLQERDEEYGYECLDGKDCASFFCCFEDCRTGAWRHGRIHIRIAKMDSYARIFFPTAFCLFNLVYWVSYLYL
GABA A receptor alpha-3/beta-2/gamma-2, sequence (P20236 whole entry): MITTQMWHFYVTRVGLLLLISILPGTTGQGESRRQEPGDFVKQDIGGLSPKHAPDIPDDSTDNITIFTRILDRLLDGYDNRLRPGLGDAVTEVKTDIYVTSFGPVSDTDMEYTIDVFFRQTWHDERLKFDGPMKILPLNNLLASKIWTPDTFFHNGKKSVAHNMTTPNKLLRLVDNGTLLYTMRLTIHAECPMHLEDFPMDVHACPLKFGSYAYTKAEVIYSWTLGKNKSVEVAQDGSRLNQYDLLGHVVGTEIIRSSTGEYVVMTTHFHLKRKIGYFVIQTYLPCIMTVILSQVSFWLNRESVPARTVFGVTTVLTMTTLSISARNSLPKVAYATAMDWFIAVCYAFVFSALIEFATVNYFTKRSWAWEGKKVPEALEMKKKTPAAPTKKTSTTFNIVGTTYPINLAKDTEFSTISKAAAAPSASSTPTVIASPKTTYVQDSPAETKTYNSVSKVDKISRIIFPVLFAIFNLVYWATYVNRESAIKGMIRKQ
GABA A receptor alpha-3/beta-2/gamma-2, sequence (P63138 whole entry): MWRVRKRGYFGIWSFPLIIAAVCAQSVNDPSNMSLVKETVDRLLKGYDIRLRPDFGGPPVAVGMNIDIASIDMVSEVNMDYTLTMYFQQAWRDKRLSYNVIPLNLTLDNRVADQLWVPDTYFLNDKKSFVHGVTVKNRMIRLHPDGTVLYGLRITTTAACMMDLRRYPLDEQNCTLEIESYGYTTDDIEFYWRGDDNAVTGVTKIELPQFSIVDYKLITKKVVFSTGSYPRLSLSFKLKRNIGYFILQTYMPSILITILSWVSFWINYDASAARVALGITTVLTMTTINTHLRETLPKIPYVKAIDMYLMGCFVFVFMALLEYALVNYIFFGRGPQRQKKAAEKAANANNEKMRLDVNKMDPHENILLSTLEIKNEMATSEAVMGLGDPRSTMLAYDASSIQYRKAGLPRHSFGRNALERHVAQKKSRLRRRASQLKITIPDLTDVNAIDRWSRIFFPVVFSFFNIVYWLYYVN
GABA-A receptor; alpha-1/beta-2/gamma-2, sequence (P18508 whole entry): as the sequence (P18508 whole entry) above
GABA-A receptor; alpha-1/beta-2/gamma-2, sequence (P62813 whole entry): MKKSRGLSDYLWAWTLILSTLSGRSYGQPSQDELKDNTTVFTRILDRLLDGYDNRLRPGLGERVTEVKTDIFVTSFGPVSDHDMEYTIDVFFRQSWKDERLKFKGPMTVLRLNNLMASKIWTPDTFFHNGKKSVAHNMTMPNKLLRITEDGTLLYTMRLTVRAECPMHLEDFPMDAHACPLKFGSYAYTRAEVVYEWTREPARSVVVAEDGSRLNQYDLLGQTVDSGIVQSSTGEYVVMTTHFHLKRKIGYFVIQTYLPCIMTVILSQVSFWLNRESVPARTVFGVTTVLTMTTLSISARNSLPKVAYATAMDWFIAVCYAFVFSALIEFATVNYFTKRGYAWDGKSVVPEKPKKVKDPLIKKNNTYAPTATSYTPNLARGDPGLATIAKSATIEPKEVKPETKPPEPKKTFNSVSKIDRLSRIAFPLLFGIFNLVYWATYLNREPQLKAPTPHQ
GABA-A receptor; alpha-1/beta-2/gamma-2, sequence (P63138 whole entry): as the sequence (P63138 whole entry) above

Question: For [O-][n+]1nc2c(I)cnn2c2cc(I)ccc21, which Ki [1] is on record?
Answer: Its Ki is 14 nM.

Question: Which Ki [1] does the source give for CN1C(=O)CN=C(c2ccccc2)c2cc(Cl)ccc21 [DIAZEPAM] here?
Answer: Its Ki is 10 nM.

Question: And the Activity [2]?
Answer: The Activity was 1.2.

Question: And the Activity [3]?
Answer: The Activity was 100%.

Question: Which Ki [1] does the source give for CCOc1ccc2n[n+]([O-])c3c(Br)cnn3c2c1 here?
Answer: Its Ki is 15.6 nM.

Question: Which Ki [4] does the source give for CCOc1ccc2n[n+]([O-])c3c(I)cnn3c2c1 here?
Answer: The Ki was 70 nM.

Question: What about the Ki [1] of the same compound?
Answer: Its Ki is 1.7 nM.

Question: And the Activity [5]?
Answer: Its Activity is 0.6.

Question: And the Activity [6]?
Answer: Its Activity is “Active”.

Question: What about the Activity [7] of the same compound?
Answer: The Activity was 12.5%.

Question: What about the Activity [8] of the same compound?
Answer: Its Activity is 293.4 s.

Question: And the Activity [9]?
Answer: Its Activity is “Active”.

Question: What about the Ki [10] of the same compound?
Answer: The Ki was 2.6 nM.

Question: And the Ki [11]?
Answer: Its Ki is 12.3 nM.

Question: And the Activity [12]?
Answer: Its Activity is 0.4.

Question: And the Activity [3]?
Answer: The Activity was 0%.

Question: What about the Activity [13] of the same compound?
Answer: The Activity was “Active”.

Question: For [O-][n+]1nc2c(I)cnn2c2cc(Br)ccc21, which Ki [1] is on record?
Answer: Its Ki is 14 nM.

Question: Which Ki [1] does the source give for Cc1ccc2c(c1)n1ncc(Br)c1n[n+]2[O-] here?
Answer: The Ki was 53.2 nM.

Question: With CC(C)Oc1ccc2c(c1)n1ncc(I)c1n[n+]2[O-] as the compound, how does the Ki [1] read?
Answer: The Ki was 42 nM.

Question: Which Ki [1] does the source give for CN(C)CCOc1ccc2c(c1)n1ncc(I)c1n[n+]2[O-] here?
Answer: The Ki was 233 nM.

Question: For [O-][n+]1nc2c(Br)cnn2c2cc(I)ccc21, which Ki [1] is on record?
Answer: The Ki was 81 nM.

Question: With CCCCOc1ccc2c(c1)n1ncc(I)c1n[n+]2[O-] as the compound, how does the Ki [1] read?
Answer: Its Ki is 5.4 nM.

Question: For [O-][n+]1nc2c(Cl)cnn2c2cc(Cl)ccc21, which Ki [1] is on record?
Answer: The Ki was 374 nM.

Question: With CCOc1ccc2c(c1)n1ncc(Br)c1n[n+]2[O-] as the compound, how does the Ki [1] read?
Answer: Its Ki is 36.9 nM.

Question: With CCOc1ccc2c(c1)n1ncc(I)c1n[n+]2[O-] as the compound, how does the Ki [4] read?
Answer: Its Ki is 99 nM.

Question: What about the Ki [1] of the same compound?
Answer: The Ki was 4.8 nM.

Question: What about the Activity [5] of the same compound?
Answer: The Activity was 0.2.

Question: And the Activity [14]?
Answer: Its Activity is 0%.

Question: What about the Activity [6] of the same compound?
Answer: The Activity was “Active”.

Question: What about the Activity [2] of the same compound?
Answer: Its Activity is 0.2.

Question: What about the Activity [7] of the same compound?
Answer: The Activity was 0%.

Question: And the Activity [15]?
Answer: The Activity was “Active”.

Question: What about the Activity [16] of the same compound?
Answer: The Activity was “Active”.

Question: And the Activity [9]?
Answer: Its Activity is “Active”.

Question: What about the Ki [10] of the same compound?
Answer: The Ki was 4.1 nM.

Question: And the Ki [11]?
Answer: Its Ki is 34 nM.

Question: What about the Activity [12] of the same compound?
Answer: The Activity was 0.2.

Question: What about the Activity [17] of the same compound?
Answer: The Activity was “Active”.

Question: What about the Activity [3] of the same compound?
Answer: The Activity was 10%.

Question: What about the Activity [13] of the same compound?
Answer: The Activity was “Active”.

Question: With [O-][n+]1nc2c(Cl)cnn2c2cc(Br)ccc21 as the compound, how does the Ki [1] read?
Answer: The Ki was 332 nM.

Question: Which Ki [1] does the source give for Clc1ccc2nnc3c(I)cnn3c2c1 here?
Answer: Its Ki is 22.8 nM.

Question: Which Ki [1] does the source give for [O-][n+]1nc2c(I)cnn2c2cc(O)ccc21 here?
Answer: The Ki was 1700 nM.

Question: For [O-][n+]1nc2c(Cl)cnn2c2cc(I)ccc21, which Ki [1] is on record?
Answer: The Ki was 202 nM.

Question: For Cc1ccc2c(c1)n1ncc(I)c1n[n+]2[O-], which Ki [1] is on record?
Answer: Its Ki is 12 nM.

Question: With CCCCCOc1ccc2c(c1)n1ncc(I)c1n[n+]2[O-] as the compound, how does the Ki [1] read?
Answer: Its Ki is 6.5 nM.

Question: With C#CCOc1ccc2c(c1)n1ncc(I)c1n[n+]2[O-] as the compound, how does the Ki [1] read?
Answer: The Ki was 0.8 nM.

Question: Which Ki [1] does the source give for Cc1ccc2c(c1)n1ncc(Cl)c1n[n+]2[O-] here?
Answer: Its Ki is 196 nM.

Question: Which results are given for CCOc1ccc2nnc3c(I)cnn3c2c1?
Answer: Ki [4]: 95 nM; Ki [1]: 18 nM; Activity [14]: 0%; Activity [2]: 0.3; Activity [7]: 0%; Activity [8]: 237.7 s; Ki [10]: 13.8 nM; Ki [11]: 133 nM; Activity [12]: 0.7; Activity [3]: 0%

Question: For [O-][n+]1nc2c(I)cnn2c2cc(OCC3CC3)ccc21, which Ki [1] is on record?
Answer: Its Ki is 7.6 nM.

Question: With CSc1ccc2c(c1)n1ncc(I)c1n[n+]2[O-] as the compound, how does the Ki [1] read?
Answer: The Ki was 15.8 nM.

Question: With [O-][n+]1nc2c(I)cnn2c2cc(OCCCl)ccc21 as the compound, how does the Ki [1] read?
Answer: Its Ki is 62 nM.

Question: With CCOc1ccc2c(c1)n1ncc(Cl)c1n[n+]2[O-] as the compound, how does the Ki [1] read?
Answer: The Ki was 160 nM.

Question: Which Ki [1] does the source give for [O-][n+]1nc2c(Br)cnn2c2cc(Cl)ccc21 here?
Answer: Its Ki is 120 nM.

Question: Which Ki [1] does the source give for COCCOc1ccc2c(c1)n1ncc(I)c1n[n+]2[O-] here?
Answer: The Ki was 37 nM.

Question: For CCCOc1ccc2c(c1)n1ncc(I)c1n[n+]2[O-], which Ki [1] is on record?
Answer: Its Ki is 12 nM.

Question: Which Ki [1] does the source give for COc1ccc2c(c1)n1ncc(I)c1n[n+]2[O-] here?
Answer: Its Ki is 13.5 nM.

Question: With [O-][n+]1nc2c(Br)cnn2c2cc(Br)ccc21 as the compound, how does the Ki [1] read?
Answer: The Ki was 73 nM.
